The text below walks through data of ChEMBL document CHEMBL1687712, “Antiviral effects of lamivudine, emtricitabine, adefovir dipivoxil, and tenofovir disoproxil fumarate administered orally alone and in combination to woodchucks with chronic woodchuck hepatitis virus infection” (Antimicrob Agents Chemother, 2008).

Each structure is given as a SMILES string. Active and inactive are the calls of the source. No cut-off for these calls is given here.

In data set [1] the test system is Woodchuck hepatitis virus. Briefly: Antiviral activity against Woodchuck hepatitis virus infected in woodchuck assessed as absent of lesion in lobular hepatitis at 15 mg/kg, po qd measured on 12th week on 48 weeks study. It is filed as functional, organism-based. Also on record: dose 15 mg/kg. The method, boiled down: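 Adult chronic WHV-carrier woodchucks (neonatally inoculated), 5 per group, given drug once daily by dose syringe in semisynthetic liquid diet, for 48 weeks; placebo got diet alone. Ultrasound-guided needle liver biopsies under ketamine/xylazine anesthesia at pretreatment, weeks 12, 36, 48 and 12 weeks post-withdrawal. Biopsies were formalin-fixed, paraffin-embedded and H&E stained. Portal and lobular hepatitis were graded 0 (absent) to 4 (most severe).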

The subject of data set [2] is Woodchuck hepatitis virus. Briefly: Antiviral activity against Woodchuck hepatitis virus infected in woodchuck assessed as reduction of viral DNA replicative intermediate level per ug of total cell DNA at 15 mg/kg, po qd for 48 weeks (reference value: 995 +/- 736 pg). It is filed as functional. The method, boiled down: (§1)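 Chronic WHV-carrier woodchucks, 5 per group, 15 mg/kg/day oral once daily for 48 weeks in liquid diet. Needle liver biopsies were snap-frozen in liquid nitrogen and stored at −70°C. Hepatic WHV DNA replicative intermediates were quantified by Southern blot (pg/μg total cell DNA) and WHV RNA by Northern blot; group means ± SD were compared with pretreatment and placebo.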

For data set [3], the system named is Woodchuck hepatitis virus. Briefly: Antiviral activity against Woodchuck hepatitis virus infected in woodchuck assessed as reduction of viral DNA replicative intermediate level per ug of total cell DNA at 15 mg/kg, po qd for 48 weeks measured on 60th week (reference value: 979 pg). It is filed as functional. The method, boiled down:
as §1

Data set [4] concerns Woodchuck hepatitis virus. Briefly: Antiviral activity against Woodchuck hepatitis virus infected in woodchuck assessed as reduction of viral DNA replicative intermediate level per ug of total cell DNA at 15 mg/kg, po qd measured on 12th week on 48 weeks study (reference value: 1495 +/- 890 pg). It counts as functional. The method, boiled down: as §1
Data set [5] has as its system Woodchuck hepatitis virus. Briefly: Antiviral activity against Woodchuck hepatitis virus infected in woodchuck assessed as reduction of viral antigen level in serum at 15 mg/kg, po qd for 48 weeks measured on 60th week (reference value: 3.3 +/- 1.6 log10 ng/ml). It is filed as functional.
Data set [6] relates to Marmota monax. Briefly: Toxicity in Woodchuck hepatitis virus infected woodchuck assessed as increase of liver sorbitol dehydrogenase activity at 15 mg/kg, po qd measured on 28 to 48 weeks on 48 week study. It counts as organism-based. Also on record: dose 15 mg/kg, route oral. The following applies: in vivo. The method, boiled down: (§2)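 Woodchucks chronically infected with WHV, 5 per group, received oral drug once daily in liquid diet for 48 weeks; placebo got diet only. Serum chemistry (GGT, ALP, ALT, AST, SDH, among others) was run 2 weeks pretreatment, at week 0, every other week to week 12, then monthly to week 48. Sampling continued at 2, 4, 6, 8 and 12 weeks post-treatment.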

Data set [7] concerns Woodchuck hepatitis virus. Briefly: Antiviral activity against Woodchuck hepatitis virus infected in woodchuck assessed as reduction of viral antigen level in serum at 15 mg/kg, po qd for 48 weeks (reference value: 3.8 +/- 1.3 log10 ng/ml). It is filed as functional.
Data set [8] relates to Marmota monax. Briefly: Toxicity in Woodchuck hepatitis virus infected woodchuck assessed as increase of liver alanine aminotransferase activity at 15 mg/kg, po qd measured on 4 to 24 weeks on 48 week study. It is filed as organism-based. Also on record: dose 15 mg/kg, route oral. The following applies: in vivo. The method, boiled down: as §2
Data set [9] relates to Woodchuck hepatitis virus. Briefly: Antiviral activity against Woodchuck hepatitis virus infected in woodchuck assessed as reduction of viral RNA level per ug of total cell DNA at 15 mg/kg, po qd for 48 weeks (reference value: 34 +/- 20 pg). It counts as functional. The method, boiled down: as §1
Data set [10] has as its system Woodchuck hepatitis virus. Briefly: Antiviral activity against Woodchuck hepatitis virus infected in woodchuck assessed as frequency of hepatocytes expressing viral antigen at 15 mg/kg, po qd for 48 weeks measured on 60th week. It is filed as functional, Hepatocyte. The method, boiled down:
(§3)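 Chronic WHV-carrier woodchucks, 5 per group, given 15 mg/kg/day orally once daily for 48 weeks in liquid diet; placebo is diet alone. Liver biopsies at pretreatment, weeks 12, 36, 48 and 12 weeks after withdrawal. Cytoplasmic WHsAg staining scored 0–4: 1 ≤1%, 2 ≤2%, 3 ≤5%, 4 ≥10% of hepatocytes.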

Data set [11] has as its system Marmota monax. Briefly: Toxicity in Woodchuck hepatitis virus infected woodchuck assessed as increase of liver sorbitol dehydrogenase activity at 15 mg/kg, po qd measured on 4 to 24 weeks on 48 week study. Conditions: in vivo. Also on record: dose 15 mg/kg, route oral. It is filed as organism-based. The method, boiled down: as §2
For data set [12], the system named is Marmota monax. Briefly: Toxicity in Woodchuck hepatitis virus infected woodchuck assessed as change in body weight at 15 mg/kg, po qd for 48 weeks measured up to 60 weeks. It is filed as organism-based. Also on record: dose 15 mg/kg, route oral. Conditions: in vivo. The method, boiled down: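 Chronic WHV-carrier woodchucks, 5 per group, were dosed orally once daily in liquid diet for 48 weeks, with a placebo diet-only group. Body weights were monitored. Complete blood counts were taken 2 weeks pretreatment, at weeks 12, 36 and 48 of treatment, and 12 weeks after withdrawal. Values were compared with placebo controls.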

In data set [13] the test system is Woodchuck hepatitis virus. Briefly: Antiviral activity against Woodchuck hepatitis virus infected in woodchuck assessed as reduction of viral RNA level per ug of total cell DNA at 15 mg/kg, po qd for 48 weeks measured on 60th week (reference value: 27 pg). It counts as functional. The method, boiled down:
as §1

Data set [14] has as its system Marmota monax. Briefly: Toxicity in Woodchuck hepatitis virus infected woodchuck assessed as increase of liver aspartate aminotransferase activity at 15 mg/kg, po qd for 48 weeks. Conditions: in vivo, 8064 h. It is filed as organism-based. Also on record: dose 15 mg/kg, route oral. The method, boiled down:
as §2

For data set [15], the system named is Woodchuck hepatitis virus. Briefly: Antiviral activity against Woodchuck hepatitis virus infected in woodchuck assessed as frequency of hepatocytes expressing viral antigen at 15 mg/kg, po qd for 48 weeks. It counts as functional, Hepatocyte. The method, boiled down:
as §3

For data set [16], the system named is Woodchuck hepatitis virus. Briefly: Antiviral activity against Woodchuck hepatitis virus infected in woodchuck assessed as reduction of viral antigen positive hepatocytes at 15 mg/kg, po qd measured on 36th week on 48 weeks study (reference value: 41 +/- 25 %). It is filed as functional, Hepatocyte. Also on record: scale not given: the % may be the effect or the level left. The method, boiled down:
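Chronic WHV-carrier woodchucks, 5 per group, 15 mg/kg/day oral once daily for 48 weeks in liquid diet. Liver biopsies were taken at pretreatment, weeks 12, 36, 48 and week 60. Percentage of hepatocytes positive for WHcAg was given as group mean ± SD and compared with pretreatment and placebo.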

Data set [17] relates to Woodchuck hepatitis virus. Briefly: Antiviral activity against Woodchuck hepatitis virus infected in woodchuck assessed as absent of lesion in lobular hepatitis at 15 mg/kg, po qd measured on 36th week on 48 weeks study. It counts as functional, organism-based. Also on record: dose 15 mg/kg. The method, boiled down: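 Chronic WHV-carrier adult woodchucks (inoculated at 3 days of age), 5 per group, dosed orally once daily for 48 weeks by dose syringe, drug in saline suspended in semisynthetic liquid diet; placebo is diet alone. Ultrasound-guided needle liver biopsies under ketamine/xylazine, formalin-fixed, H&E stained; portal and lobular hepatitis graded 0 (absent) to 4 (most severe).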

The subject of data set [18] is Woodchuck hepatitis virus. Briefly: Antiviral activity against Woodchuck hepatitis virus infected in woodchuck assessed as frequency of hepatocytes expressing viral antigen at 15 mg/kg, po qd measured on 36th week on 48 weeks study. It is filed as functional, Hepatocyte. The method, boiled down: as §3
In data set [19] the test system is Woodchuck hepatitis virus. Briefly: Antiviral activity against Woodchuck hepatitis virus infected in woodchuck assessed as reduction of viral RNA level per ug of total cell DNA at 15 mg/kg, po qd measured on 12th week on 48 weeks study (reference value: 46 +/- 25 pg). It counts as functional. The method, boiled down: as §1
Data set [20] relates to Woodchuck hepatitis virus. Briefly: Antiviral activity against Woodchuck hepatitis virus infected in woodchuck assessed as reduction of viral RNA level per ug of total cell DNA at 15 mg/kg, po qd measured on 36th week on 48 weeks study (reference value: 33 +/- 21 pg). It is filed as functional. The method, boiled down: as §1
Data set [21] relates to Woodchuck hepatitis virus. Briefly: Antiviral activity against Woodchuck hepatitis virus infected in woodchuck assessed as reduction of viral antigen level in serum at 15 mg/kg, po qd measured on 36th week on 48 weeks study (reference value: 3.8 +/- 1.3 log10 ng/ml). It is filed as functional.

`CC(C)(C)C(=O)OCOP(=O)(COCCn1cnc2c(N)ncnc21)OCOC(=O)C(C)(C)C` [ADEFOVIR DIPIVOXIL]: the result in data set [1] and in data set [17] was Active. Moreover, the Activity was 151 pg in [2]; 1147 pg in data set [3]; 330 pg in data set [4]; 5 log10ng/ml in [5]; “Toxic” in the data set with Marmota monax [6]; 4.1 log10ng/ml in [7]. Moreover, the Activity entry with Marmota monax [8] is on record as “Toxic”; in data set [9] it was 24 pg; in data set [10], 1%; with Marmota monax [11], “Toxic”; with Marmota monax [12], “Non-toxic”; in [13], 46 pg. Further, the Activity result with Marmota monax [14] is listed as “Toxic”; in data set [15], 2%; in [16], 45%; in [18] it was 5%; in [19], 33 pg; in data set [20] it was 34 pg. Moreover, the Activity in data set [21] is on record as 4.8 log10ng/ml.
For `CC(C)OC(=O)OCOP(=O)(CO[C@H](C)Cn1cnc2c(N)ncnc21)OCOC(=O)OC(C)C.O=C(O)/C=C/C(=O)O` [TENOFOVIR DISOPROXIL FUMARATE], the result in data set [1] and in data set [17] was Active. Besides, the Activity in data set [2] is on record as 704 pg; in data set [3], 1374 pg; in [4], 870 pg; in data set [5], 4 log10ng/ml; in the data set on Marmota monax [6], “Toxic”; in [7], 3.6 log10ng/ml. Further, the Activity entry in the data set with Marmota monax [8] is listed as “Toxic”; in data set [9], 31 pg; in data set [10] it was 2%; in the data set with Marmota monax [11] it was “Toxic”; in the data set with Marmota monax [12], “Non-toxic”; in data set [13], 34 pg. Further, the Activity result in the data set on Marmota monax [14] is given as “Toxic”; in data set [15] it was 1%; in data set [16] it was 20%; in data set [18], 1%; in data set [19], 30 pg; in [20], 25 pg. Further, the Activity in data set [21] amounted to 2.9 log10ng/ml.
